Reference: ChEMBL document CHEMBL3297689, “Phenylalanine-Based Inactivator of AKT Kinase: Design, Synthesis, and Biological Evaluation” (ACS Med Chem Lett, 2014)

Legend:
[1] = target: Vascular endothelial growth factor receptor 2 (Homo sapiens) (UniProt P35968); test: Inhibition of VEGFR2 (unknown origin) at 1 uM in presence of 100 uM ATP
[2] = target: Ribosomal protein S6 kinase beta-1 (Homo sapiens) (UniProt P23443); test: Inhibition of p70S6K (unknown origin) at 1 uM in presence of 100 uM ATP
[3] = target: T1, RAC-alpha serine/threonine-protein kinase (Homo sapiens, UniProt P31749); test: Inhibition of AKT1 (unknown origin) at 1 uM in presence of 100 uM ATP
[4] = target: Receptor tyrosine-protein kinase erbB-4 (Homo sapiens) (UniProt Q15303); test: Inhibition of ERBB4 (unknown origin) at 1 uM in presence of 100 uM ATP
[5] = target: Hepatocyte growth factor receptor (Homo sapiens) (UniProt P08581); test: Inhibition of MET (unknown origin) at 1 uM in presence of 100 uM ATP
[6] = target: MAP kinase-interacting serine/threonine-protein kinase 1 (Homo sapiens) (UniProt Q9BUB5); test: Inhibition of MKNK1 (unknown origin) at 1 uM in presence of 100 uM ATP
NCI-H460 = test: Growth inhibition of human NCI-H460 cells after 72 hrs by coulter counter method; assay type: functional, cell-based; conditions: NCI-H460, 72 h
[7] = target: Cyclin-dependent kinase 1/cyclin B1 (Homo sapiens) (UniProt P06493+P14635); test: Inhibition of CDK1/cyclinB (unknown origin) at 1 uM in presence of 100 uM ATP; assay type: protein-complex assay
[8] = target: Tyrosine-protein kinase Lyn (Homo sapiens) (UniProt P07948); test: Inhibition of LYN A (unknown origin) at 1 uM in presence of 100 uM ATP
[9] = target: Tyrosine-protein kinase SYK (Homo sapiens) (UniProt P43405); test: Inhibition of SYK (unknown origin) at 1 uM in presence of 100 uM ATP
[10] = target: Serine/threonine-protein kinase MARK1 (Homo sapiens) (UniProt Q9P0L2); test: Inhibition of MARK1 (unknown origin) at 1 uM in presence of 100 uM ATP
[11] = target: Calcium/calmodulin-dependent protein kinase type 1D (Homo sapiens) (UniProt Q8IU85); test: Inhibition of CAMK1D (unknown origin) at 1 uM in presence of 100 uM ATP
[12] = target: Mitogen-activated protein kinase 3 (Homo sapiens) (UniProt P27361); test: Inhibition of MAPK3 (unknown origin) at 1 uM in presence of 100 uM ATP
[13] = target: Serine/threonine-protein kinase PLK1 (Homo sapiens) (UniProt P53350); test: Inhibition of PLK1 (unknown origin) at 1 uM in presence of 100 uM ATP
[14] = target: T1, RAC-alpha serine/threonine-protein kinase; test: Inhibition of AKT1 (unknown origin) after 1 hr by Z'-LYTE kinase assay in presence of 75 uM ATP
[15] = target: MAP kinase-activated protein kinase 2 (Homo sapiens) (UniProt P49137); test: Inhibition of MAPKAPK2 (unknown origin) at 1 uM in presence of 100 uM ATP
[16] = target: 5'-AMP-activated protein kinase catalytic subunit alpha-1 (Homo sapiens) (UniProt Q13131); test: Inhibition of AMPKalpha1 (unknown origin) at 1 uM in presence of 100 uM ATP
[17] = target: Mitogen-activated protein kinase 1 (Homo sapiens) (UniProt P28482); test: Inhibition of MAPK1 (unknown origin) at 1 uM in presence of 100 uM ATP
[18] = target: Mitogen-activated protein kinase 14 (Homo sapiens) (UniProt Q16539); test: Inhibition of MAPK14 (unknown origin) at 1 uM in presence of 100 uM ATP
[19] = target: Vascular endothelial growth factor receptor 1 (Homo sapiens) (UniProt P17948); test: Inhibition of FLT1 (unknown origin) at 1 uM in presence of 100 uM ATP
[20] = target: Tyrosine-protein kinase ABL1 (Homo sapiens) (UniProt P00519); test: Inhibition of ABL1 (unknown origin) at 1 uM in presence of 100 uM ATP
[21] = target: cAMP-dependent protein kinase catalytic subunit PRKX (Homo sapiens) (UniProt P51817); test: Inhibition of PRKX (unknown origin) at 1 uM in presence of 100 uM ATP
[22] = target: Platelet-derived growth factor receptor alpha (Homo sapiens) (UniProt P16234); test: Inhibition of PDGFRA (unknown origin) at 1 uM in presence of 100 uM ATP
[23] = target: Serine/threonine-protein kinase Chk1 (Homo sapiens) (UniProt O14757); test: Inhibition of CHK1 (unknown origin) at 1 uM in presence of 100 uM ATP
[24] = Inhibition of PKAalpha (unknown origin) after 1 hr by Z'-LYTE kinase assay in presence of 4 uM ATP; design: species or system Homo sapiens
Summary of the method: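 Z′-LYTE FRET assay measuring phosphorylation of a peptide substrate by recombinant kinase, independent of mechanism. IC50 is the average of three independent experiments, with 95% confidence intervals.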

Homo sapiens [25] = species: Homo sapiens; test: Inhibition of PKAalpha (unknown origin) at 1 uM in presence of 100 uM ATP
[26] = target: Serine/threonine-protein kinase Chk2 (Homo sapiens) (UniProt O96017); test: Inhibition of CHK2 (unknown origin) at 1 uM in presence of 100 uM ATP
[27] = target: AMP-activated protein kinase, AMPK (Homo sapiens) (UniProt P54646+O43741+P54619+Q9UGJ0+Q9Y478+Q13131+Q9UGI9); test: Inhibition of AMPKalpha1/beta1/gamma1 (unknown origin) at 1 uM in presence of 100 uM ATP; assay type: protein-complex assay
[28] = target: Calcium/calmodulin-dependent protein kinase type IV (Homo sapiens) (UniProt Q16566); test: Inhibition of CAMK-4 (unknown origin) at 1 uM in presence of 100 uM ATP
[29] = target: CDK2/Cyclin A2 (Homo sapiens) (UniProt P24941+P20248); test: Inhibition of CDK2/cyclinA (unknown origin) at 1 uM in presence of 100 uM ATP; assay type: protein-complex assay
[30] = target: Maternal embryonic leucine zipper kinase (Homo sapiens) (UniProt Q14680); test: Inhibition of MELK (unknown origin) at 1 uM in presence of 100 uM ATP
Homo sapiens [31] = species: Homo sapiens; test: Selectivity for AKT1 (unknown origin) over PKAalpha (unknown origin)
Summary of the method: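 Selectivity is the PKAα IC50 divided by the AKT1 IC50. Both IC50s were measured in the FRET-based Z′-LYTE peptide-phosphorylation assay.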

[32] = target: PAS domain-containing serine/threonine-protein kinase (Homo sapiens) (UniProt Q96RG2); test: Inhibition of PASK (unknown origin) at 1 uM in presence of 100 uM ATP
[33] = target: Ribosomal protein S6 kinase alpha-5 (Homo sapiens) (UniProt O75582); test: Inhibition of MSK1 (unknown origin) at 1 uM in presence of 100 uM ATP

T1 sequence (P31749 whole entry): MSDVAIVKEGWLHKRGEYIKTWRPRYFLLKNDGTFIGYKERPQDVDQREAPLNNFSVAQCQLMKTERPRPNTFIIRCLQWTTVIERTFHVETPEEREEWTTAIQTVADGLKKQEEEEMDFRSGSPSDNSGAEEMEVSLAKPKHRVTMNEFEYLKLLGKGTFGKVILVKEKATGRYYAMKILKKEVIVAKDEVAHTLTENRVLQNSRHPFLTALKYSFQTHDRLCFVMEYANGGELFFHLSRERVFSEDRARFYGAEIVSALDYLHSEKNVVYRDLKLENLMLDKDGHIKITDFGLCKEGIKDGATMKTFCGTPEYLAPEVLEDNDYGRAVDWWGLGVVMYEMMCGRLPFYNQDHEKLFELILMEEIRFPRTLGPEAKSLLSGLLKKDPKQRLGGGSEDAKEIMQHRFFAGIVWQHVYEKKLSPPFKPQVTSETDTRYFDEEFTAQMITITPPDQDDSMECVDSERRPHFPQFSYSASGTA
Sequence of Vascular endothelial growth factor receptor 1 (Homo sapiens) (P17948 whole entry): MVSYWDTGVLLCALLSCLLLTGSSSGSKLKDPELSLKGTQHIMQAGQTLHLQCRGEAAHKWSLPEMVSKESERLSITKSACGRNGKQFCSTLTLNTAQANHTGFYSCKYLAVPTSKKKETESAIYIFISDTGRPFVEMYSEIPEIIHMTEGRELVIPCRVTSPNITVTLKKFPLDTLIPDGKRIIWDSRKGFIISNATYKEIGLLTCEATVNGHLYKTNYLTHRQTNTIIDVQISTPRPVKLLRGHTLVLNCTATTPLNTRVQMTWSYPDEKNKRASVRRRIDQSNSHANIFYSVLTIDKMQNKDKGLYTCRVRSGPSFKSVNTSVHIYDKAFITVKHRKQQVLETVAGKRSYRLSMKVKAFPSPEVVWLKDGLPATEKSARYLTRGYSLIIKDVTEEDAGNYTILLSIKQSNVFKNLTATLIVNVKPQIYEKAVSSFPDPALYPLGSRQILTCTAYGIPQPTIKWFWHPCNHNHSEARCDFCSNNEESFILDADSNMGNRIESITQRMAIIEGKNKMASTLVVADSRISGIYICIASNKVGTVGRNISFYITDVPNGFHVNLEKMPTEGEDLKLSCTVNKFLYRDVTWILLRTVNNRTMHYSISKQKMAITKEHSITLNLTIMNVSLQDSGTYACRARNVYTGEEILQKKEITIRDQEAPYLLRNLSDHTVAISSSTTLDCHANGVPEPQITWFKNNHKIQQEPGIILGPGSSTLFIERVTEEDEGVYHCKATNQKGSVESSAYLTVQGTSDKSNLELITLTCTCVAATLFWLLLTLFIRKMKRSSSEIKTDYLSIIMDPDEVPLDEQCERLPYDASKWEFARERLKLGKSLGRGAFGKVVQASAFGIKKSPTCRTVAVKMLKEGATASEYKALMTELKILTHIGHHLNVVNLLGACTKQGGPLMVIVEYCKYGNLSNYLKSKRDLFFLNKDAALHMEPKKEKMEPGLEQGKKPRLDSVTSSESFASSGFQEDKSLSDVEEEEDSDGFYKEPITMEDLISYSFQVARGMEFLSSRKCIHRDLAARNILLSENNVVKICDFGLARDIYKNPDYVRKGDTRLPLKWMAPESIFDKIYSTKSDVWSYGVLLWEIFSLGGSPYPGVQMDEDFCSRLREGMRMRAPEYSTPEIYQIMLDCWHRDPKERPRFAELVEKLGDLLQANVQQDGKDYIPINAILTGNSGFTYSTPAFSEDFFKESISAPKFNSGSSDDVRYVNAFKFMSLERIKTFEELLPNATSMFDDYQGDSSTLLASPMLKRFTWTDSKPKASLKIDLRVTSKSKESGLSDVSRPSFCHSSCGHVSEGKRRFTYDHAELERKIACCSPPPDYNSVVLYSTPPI
Sequence of Mitogen-activated protein kinase 1 (Homo sapiens) (P28482 whole entry): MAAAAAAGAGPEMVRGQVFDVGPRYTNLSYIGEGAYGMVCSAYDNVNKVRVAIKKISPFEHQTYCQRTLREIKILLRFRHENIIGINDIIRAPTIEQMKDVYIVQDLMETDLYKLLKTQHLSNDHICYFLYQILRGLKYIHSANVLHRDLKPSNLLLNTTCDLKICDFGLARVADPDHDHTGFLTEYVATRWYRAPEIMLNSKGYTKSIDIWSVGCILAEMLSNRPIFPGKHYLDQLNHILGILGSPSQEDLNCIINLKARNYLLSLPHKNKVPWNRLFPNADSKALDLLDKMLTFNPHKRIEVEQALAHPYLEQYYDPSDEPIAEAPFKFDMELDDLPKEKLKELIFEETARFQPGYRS
Sequence of Serine/threonine-protein kinase Chk2 (Homo sapiens) (O96017 whole entry): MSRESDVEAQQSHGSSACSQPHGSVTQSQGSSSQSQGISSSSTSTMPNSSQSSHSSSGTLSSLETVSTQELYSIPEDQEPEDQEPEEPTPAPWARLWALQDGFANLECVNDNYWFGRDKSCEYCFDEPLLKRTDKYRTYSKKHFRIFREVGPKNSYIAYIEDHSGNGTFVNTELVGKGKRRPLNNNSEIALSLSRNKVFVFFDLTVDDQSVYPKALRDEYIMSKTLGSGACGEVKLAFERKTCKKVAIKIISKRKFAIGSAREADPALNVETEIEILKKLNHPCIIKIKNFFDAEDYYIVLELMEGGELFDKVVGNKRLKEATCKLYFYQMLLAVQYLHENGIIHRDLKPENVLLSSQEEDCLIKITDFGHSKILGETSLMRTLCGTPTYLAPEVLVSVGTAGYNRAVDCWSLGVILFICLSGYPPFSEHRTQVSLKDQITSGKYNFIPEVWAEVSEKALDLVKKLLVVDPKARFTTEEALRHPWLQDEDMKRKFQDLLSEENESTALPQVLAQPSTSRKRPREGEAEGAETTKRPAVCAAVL
Sequence of Hepatocyte growth factor receptor (Homo sapiens) (P08581 whole entry): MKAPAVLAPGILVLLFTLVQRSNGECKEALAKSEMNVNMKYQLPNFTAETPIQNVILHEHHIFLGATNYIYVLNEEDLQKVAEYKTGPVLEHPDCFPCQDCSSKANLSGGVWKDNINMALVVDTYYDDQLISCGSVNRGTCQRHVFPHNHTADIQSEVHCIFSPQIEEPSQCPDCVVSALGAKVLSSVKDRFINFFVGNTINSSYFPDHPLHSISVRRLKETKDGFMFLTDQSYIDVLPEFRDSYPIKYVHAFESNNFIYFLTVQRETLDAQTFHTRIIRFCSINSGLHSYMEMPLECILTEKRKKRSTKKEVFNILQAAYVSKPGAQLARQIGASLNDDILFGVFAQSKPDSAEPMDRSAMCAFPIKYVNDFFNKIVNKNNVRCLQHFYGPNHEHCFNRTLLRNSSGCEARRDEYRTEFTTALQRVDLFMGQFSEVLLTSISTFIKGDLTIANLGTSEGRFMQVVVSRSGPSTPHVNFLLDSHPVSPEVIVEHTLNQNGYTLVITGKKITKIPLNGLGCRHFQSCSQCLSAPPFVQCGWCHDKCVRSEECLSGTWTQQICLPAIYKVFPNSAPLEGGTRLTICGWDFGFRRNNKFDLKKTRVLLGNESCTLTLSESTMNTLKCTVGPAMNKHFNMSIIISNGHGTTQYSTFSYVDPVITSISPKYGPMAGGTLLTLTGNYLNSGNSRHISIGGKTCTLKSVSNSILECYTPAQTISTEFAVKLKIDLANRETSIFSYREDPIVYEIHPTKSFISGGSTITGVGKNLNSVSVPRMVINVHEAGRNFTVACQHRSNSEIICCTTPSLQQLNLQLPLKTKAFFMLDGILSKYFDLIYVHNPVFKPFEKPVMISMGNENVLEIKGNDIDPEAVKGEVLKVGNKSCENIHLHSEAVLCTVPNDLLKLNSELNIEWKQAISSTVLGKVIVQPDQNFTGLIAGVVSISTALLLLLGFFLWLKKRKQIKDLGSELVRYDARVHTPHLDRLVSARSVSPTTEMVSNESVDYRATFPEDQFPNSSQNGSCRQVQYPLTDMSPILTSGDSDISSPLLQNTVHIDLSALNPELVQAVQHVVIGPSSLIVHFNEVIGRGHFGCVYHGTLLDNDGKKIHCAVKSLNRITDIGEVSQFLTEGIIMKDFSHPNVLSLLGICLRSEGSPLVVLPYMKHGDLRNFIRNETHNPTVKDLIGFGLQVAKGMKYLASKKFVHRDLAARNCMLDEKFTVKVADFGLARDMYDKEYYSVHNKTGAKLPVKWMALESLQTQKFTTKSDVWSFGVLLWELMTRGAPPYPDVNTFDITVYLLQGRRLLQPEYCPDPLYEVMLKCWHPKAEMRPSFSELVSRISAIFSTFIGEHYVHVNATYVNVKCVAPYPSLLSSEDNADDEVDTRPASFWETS
Sequence of 5'-AMP-activated protein kinase catalytic subunit alpha-1 (Homo sapiens) (Q13131 whole entry, looked up): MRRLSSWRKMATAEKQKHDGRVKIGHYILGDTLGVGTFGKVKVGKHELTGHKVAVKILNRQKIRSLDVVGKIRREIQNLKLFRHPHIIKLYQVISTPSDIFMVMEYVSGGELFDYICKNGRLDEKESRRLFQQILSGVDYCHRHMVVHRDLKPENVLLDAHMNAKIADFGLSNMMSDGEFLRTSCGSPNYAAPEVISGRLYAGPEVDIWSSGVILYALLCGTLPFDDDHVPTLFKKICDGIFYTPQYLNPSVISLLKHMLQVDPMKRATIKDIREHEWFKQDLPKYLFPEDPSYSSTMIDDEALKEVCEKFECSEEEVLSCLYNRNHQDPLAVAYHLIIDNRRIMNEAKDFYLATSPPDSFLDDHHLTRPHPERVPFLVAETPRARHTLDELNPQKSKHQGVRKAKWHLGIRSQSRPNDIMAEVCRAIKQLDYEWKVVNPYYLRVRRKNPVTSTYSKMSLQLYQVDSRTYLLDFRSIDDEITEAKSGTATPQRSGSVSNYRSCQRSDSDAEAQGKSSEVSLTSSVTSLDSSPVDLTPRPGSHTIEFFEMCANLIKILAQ
Sequence of cAMP-dependent protein kinase catalytic subunit PRKX (Homo sapiens) (P51817 whole entry): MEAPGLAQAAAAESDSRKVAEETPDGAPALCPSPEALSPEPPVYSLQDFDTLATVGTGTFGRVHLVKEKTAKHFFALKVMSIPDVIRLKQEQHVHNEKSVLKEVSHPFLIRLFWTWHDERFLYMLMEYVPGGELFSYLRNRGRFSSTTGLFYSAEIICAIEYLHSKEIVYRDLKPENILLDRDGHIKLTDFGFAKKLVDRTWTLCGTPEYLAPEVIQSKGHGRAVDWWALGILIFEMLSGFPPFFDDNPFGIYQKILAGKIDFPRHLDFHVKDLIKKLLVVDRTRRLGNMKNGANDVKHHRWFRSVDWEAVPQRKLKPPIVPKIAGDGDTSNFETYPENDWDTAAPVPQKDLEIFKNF

C=CC(=O)[C@H](Cc1ccccc1)NC(=O)OC(C)(C)C
inhibition [1]: -6%
inhibition [2]: 14%
inhibition [3]: 50%
inhibition [4]: 9%
inhibition [5]: 11%
inhibition [6]: 2%
IC50 (NCI-H460): 22.9 µM
inhibition [7]: 9%
inhibition [8]: 5%
inhibition [9]: -1%
inhibition [10]: 4%
inhibition [11]: 36%
inhibition [12]: 8%
inhibition [13]: 10%
IC50 [14]: 0.58 µM
inhibition [15]: -7%
inhibition [16]: 46%
inhibition [17]: 15%
inhibition [18]: 17%
inhibition [19]: 2%
inhibition [20]: 13%
inhibition [21]: -1%
inhibition [22]: 0%
inhibition [23]: 5%
IC50 [24]: 52.6 µM
inhibition (Homo sapiens [25]): -10%
inhibition [26]: 46%
inhibition [27]: 46%
inhibition [28]: 50%
inhibition [29]: 3%
inhibition [30]: 62%
Selectivity ratio (Homo sapiens [31]): 90
inhibition [32]: 19%
inhibition [33]: 10%
